Measured values as given in ChEMBL document CHEMBL1124663, “Design, synthesis, antineoplastic activity, and chemical properties of bis(carbamate) derivatives of 4,5-bis(hydroxymethyl)imidazole” (J Med Chem, 1989).

Columns and labels:
Mus musculus [1] = experiment: The toxicity day was evaluated on […] for MX-1 tumor cells of test animals dosed with 200 mg/kg of compound; 1/6; assay type: functional
In short: (§1)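 Human MX-1 mammary xenograft, a 1 mm3 (0.5 mg) tumor fragment implanted under the renal capsule of NCR-nu mice on day 0. Drug given ip as a fresh saline suspension on days 1, 5 and 9. Tumor size is assessed on day 11. A negative % T/C is percent shrinkage relative to the initial implant. Survivors in the toxicity group are […].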

Mus musculus [2] = experiment: The percent of the median survival time of test mice compared to control mice, administered with 100 mg/kg compound on day 5 for L1210 tumor cells; assay type: functional
In short: (§2)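 L1210 leukemia, 10^5 cells implanted ip on day 0. Drug given ip daily on days 1-5 as a saline suspension freshly prepared before each injection. Read-out is median survival of treated versus control mice (% T/C), and log cell kill is derived from it.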

Mus musculus [3] = experiment: Body Weight Difference (BWD) of test animals administered with 6.25 mg/kg compound is determined on day 5 for P388 tumor cells; assay type: functional
In short: (§3)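 P388 leukaemia: about 10^6 cells in ascitic fluid inoculated ip on day 0 (CD2F1 mice). Compound given ip in normal saline as a freshly prepared solution or suspension, once daily on days 1–5. Treated-minus-control body weight difference in g, taken as day 5 minus day 1 weight. Groups of six.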

Mus musculus [4] = experiment: Toxicity day evaluation was carried out on day 5 for animal dosed with 12.5 mg/kg compound; 6/6; assay type: organism-based; design: dose 12.5 mg/kg; conditions: in vivo
Mus musculus [5] = experiment: The percent of the median survival time of test mice compared to control mice, administered with 100 mg/kg compound on day 14 for M5076 minus 1 tumor cells; assay type: functional
In short: (§4)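 M5076 sarcoma, 10^6 cells ip on day 0 in B6C3F1 mice. Drug given ip as a fresh saline suspension every fourth day (days 1, 5, 9, 13). % T/C is median survival of treated versus control mice, counting long-term survivors. Cures are 60-day survivors. Log cell kill is derived from this.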

Mus musculus [6] = experiment: The toxicity day was evaluated […] for MX-1 tumor cells of test animals dosed with 100 mg/kg of compound; 6/6; assay type: functional; in short: as §1
Mus musculus [7] = experiment: The percent of the median survival time of test mice compared to control mice is % T/C. It is determined for mice administered with 50 mg/kg compound on day 0 for LOX 1 tumor cells.; assay type: functional; conditions: route intraperitoneal
Mus musculus [8] = experiment: The toxicity day was […] tumor cells of test animals dosed with 400 mg/kg of compound; 1/10; assay type: functional, M5076
In short: (§5)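 M5076 sarcoma, 10^6 cells, inoculated ip into B6C3F1 mice on day 0. Fresh saline suspension given ip every fourth day (days 1, 5, 9, 13). Toxicity survivors were scored on day 5 as survivors over initial group. Body-weight difference was day 14 minus day 1.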

Mus musculus [9] = experiment: Toxicity day evaluation was carried out on day 5 for animal dosed with 6.25 mg/kg compound; 5/6; assay type: organism-based; design: dose 6.25 mg/kg; conditions: in vivo
Mus musculus [10] = experiment: The toxicity day was evaluated on day 0 for LOX tumor cells of test animals dosed with 25 mg/kg of compound; 6/6; assay type: functional
Mus musculus [11] = experiment: Ability of 50 mg/kg of compound to kill M5076 tumor cells in mice is expressed as the log of the tumor cell population at the onset of treatment minus the log of the tumor cell population at the end of treatment; assay type: functional; in short: as §4
Mus musculus [12] = experiment: Body weight difference (BWD) of test animals administered with 200 mg/kg compound is determined on day 5 for L1210 tumor cells; assay type: functional
In short: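 L1210 leukaemia: 10^5 cells implanted ip on day 0 in mice. Freshly prepared saline suspension given ip once daily on days 1–5. Body weight difference in g (treated minus control) taken as day 5 minus day 1. Six animals per dose.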

Mus musculus [13] = experiment: Body weight difference (BWD) of test animals administered with 60 mg/kg compound is determined on […] tumor cells; assay type: functional
In short: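 MX-1 human mammary xenograft: solid tumour fragment (1 mm3, 0.5 mg) placed as a subrenal capsule implant on day 0 in NCR-nu mice. Fresh saline suspension dosed ip on days 1, 5 and 9. Body weight difference in g (treated minus control) recorded. Assay evaluated on day 11. Six mice per group.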

Mus musculus [14] = experiment: Body weight difference (BWD) of test animals administered with 50 mg/kg compound is determined on day 14 for M5076 minus 1 tumor cells; assay type: functional
In short: (§6)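 M5076 sarcoma: 10^6 cells inoculated ip on day 0 in B6C3F1 mice. Fresh saline suspension dosed ip every fourth day, on days 1, 5, 9 and 13. Body weight difference in g (treated minus control) taken as day 14 minus day 1. Ten mice per group.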

[15] = Retention time was determined; assay type: ADME
Mus musculus [16] = experiment: Body weight difference (BWD) of test animals administered with 100 mg/kg compound is determined on day 10 for LOX tumor cells.
Mus musculus [17] = experiment: Ability of 100 mg/kg of compound to kill L1210 tumor cells in mice is expressed as the log of the tumor cell population at the onset of treatment minus the log of the tumor cell population at the end of treatment; assay type: functional; in short: as §2
Mus musculus [18] = experiment: Body weight difference (BWD) of test animals administered with 100 mg/kg compound is determined on day 5 for P388 tumor cells; assay type: functional; in short: as §3
Mus musculus [19] = experiment: The […] for M5076 minus 1 tumor cells of test animals dosed with 50 mg/kg of compound; 10/10; assay type: functional; in short: as §5
Mus musculus [20] = experiment: The percent of the median survival time of test mice compared to control mice, administered with 50 mg/kg compound on day 14 for M5076 minus 1 tumor cells; assay type: functional; in short: as §4
Mus musculus [21] = experiment: The percent of the median survival time of test mice compared to control mice, administered with 50 mg/kg compound on day 5 for L1210 tumor cells; assay type: functional; in short: as §2
Mus musculus [22] = experiment: Body weight difference (BWD) of test animals administered with 50 mg/kg compound is determined on day 5 for P388 tumor cells; assay type: functional; in short: as §3
Mus musculus [23] = experiment: The percent of the median survival time of test mice compared to control mice, administered with 200 mg/kg compound on day 14 for M5076 minus 1 tumor cells; assay type: functional; in short: as §4
Mus musculus [24] = experiment: Toxicity day evaluation was carried out on day 5 for animal dosed with 25 mg/kg compound; 6/6; assay type: organism-based; design: dose 25 mg/kg; conditions: in vivo
Mus musculus [25] = experiment: The percent of the median survival time of test mice compared to control mice is determined for mice administered with 50 mg/kg compound; assay type: functional
Mus musculus [26] = experiment: Body weight difference (BWD) of test animals administered with 100 mg/kg compound is determined on day 14 for M5076 minus 1 tumor cells; assay type: functional; in short: as §6
Mus musculus [27] = experiment: Ability of 12.5 mg/kg of compound to kill L1210 tumor cells in mice is expressed as the log of the tumor cell population at the onset of treatment minus the log of the tumor cell population at the end of treatment; assay type: functional; in short: as §2
Mus musculus [28] = experiment: The toxicity day was evaluated on day 5 for L1210 tumor cells of test animals dosed with 200 mg/kg of compound; 0/6; assay type: functional
In short: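 L1210 leukaemia, 10^5 cells, implanted ip on day 0. Freshly prepared saline suspension dosed ip daily on days 1-5. Toxicity evaluated on day 5 as survivors over animals in the initial test group.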

Mus musculus [29] = experiment: Ability of 25 mg/kg of compound to kill L1210 tumor cells in mice is expressed as the log of the tumor cell population at the onset of treatment minus the log of the tumor cell population at the end of treatment; assay type: functional; in short: as §2

In the case of `CNC(=O)OCc1nc(SC)n(C)c1COC(=O)NC`, the “Survivors / animals tested” value (Mus musculus [1]) is reported as 1, the T/C (Mus musculus [2]) is reported as 145% and the BWD (Mus musculus [3]) is reported as -0.7 g. The “Survivors / animals tested” value (Mus musculus [4]) was 6, the T/C (Mus musculus [5]) was 151% and the “Survivors / animals tested” value (Mus musculus [6]) was 6. For the same molecule, the T/C (Mus musculus [7]) was 231%, the “Survivors / animals tested” value (Mus musculus [8]) was 1 and the “Survivors / animals tested” value (Mus musculus [9]) was 5. For the same molecule, the “Survivors / animals tested” value (Mus musculus [10]) was 6, the KE (Mus musculus [11]) was -1.63 and the BWD (Mus musculus [12]) was -3.6 g. It also gave a BWD (Mus musculus [13]) of -1.9 g, a BWD (Mus musculus [14]) of -0.7 g and a TR [15] of 39 min. For the same molecule, the BWD (Mus musculus [16]) was -5.1 g, the KE (Mus musculus [17]) was -0.29 and the BWD (Mus musculus [18]) was -4.1 g. The “Survivors / animals tested” value (Mus musculus [19]) was 10, the T/C (Mus musculus [20]) was 119% and the T/C (Mus musculus [21]) was 124%. The BWD (Mus musculus [22]) was -2.6 g, the T/C (Mus musculus [23]) was 184% and the “Survivors / animals tested” value (Mus musculus [24]) was 6. It also gave a T/C (Mus musculus [25]) of 184%, a BWD (Mus musculus [26]) of -1.2 g and a KE (Mus musculus [27]) of -2.35. For the same molecule, the “Survivors / animals tested” value (Mus musculus [28]) was 0 and the KE (Mus musculus [29]) was -2.23.
